Laboratory results published in ChEMBL document CHEMBL4130468, “Furostane Series Asterosaponins and Other Unusual Steroid Oligoglycosides from the Tropical Starfish Pentaceraster regulus” (J Nat Prod, 2017).
pIC50: −log10 of the molar value. Calls of active or inactive are those of the source. The calls are words filed in the database; no cut-off is given here.

Legend:
[1] = test system: RAW264.7; test: Cytotoxicity against mouse RAW264.7 cells assessed as reduction in cell viability after 24 hrs by MTS assay; assay type: functional, cell-based; conditions: RAW264.7, 24 h
Outline: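 RAW 264.7 murine macrophages (DMEM, 10% FBS, 37 °C, 5% CO2) seeded 6 × 10^3 cells/well and cultured 2 h. Medium then replaced with compound-containing medium (1.25−10.0 μM range), 24 h exposure. MTS reagent added, formazan read 2 h later at 492 nm with 690 nm background. IC50 reported; at least triplicate, mean ± SD.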

[2] = test system: RAW264.7; test: Induction of ROS generation in mouse RAW264.7 cells at 5 uM after 24 hrs by H2DCFDA probe based fluorescence assay; assay type: functional, cell-based
Outline: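 Adhered RAW 264.7 macrophages (2 h, 37 °C, 5% CO2) exposed to compounds at 5 μM without LPS for 24 h, compared with untreated cells. 2,7-Dichlorodihydrofluorescein diacetate added (final 10 μM) for an additional 10 min at 37 °C. Dichlorofluorescein fluorescence measured at λex/λem 485/518 nm. At least triplicate.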

[3] = test system: RAW264.7; test: Immunomodulatory activity in mouse RAW264.7 cells assessed as inhibition of LPS-induced ROS level at 5 uM after 24 hrs by H2DCFDA probe based fluorescence assay relative to control; assay type: functional; conditions: RAW264.7, 24 h
Outline: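 RAW 264.7 macrophages allowed to adhere 2 h at 37 °C, 5% CO2, then given compounds (5 μM) co-incubated with E. coli serotype 055:B5 LPS (1.0 μg/mL) for 24 h. DCFH-DA then added (final 10 μM) for 10 min at 37 °C. Fluorescence read at 485/518 nm; % reduction of LPS-induced ROS. At least triplicate, mean ± SD.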

| Structure (SMILES) | pIC50 [1] | Activity [2] | inhibition at 5 µM [3] [%] |
| --- | --- | --- | --- |
| CC(C)CC(=O)C[C@](C)(O)[C@H]1CC[C@H]2[C@@H]3C[C@H](O[C@@H]4O[C@H](C)[C@@H](O)[C@H](O[C@@H]5OC[C@@H](O[C@@H]6O[C@H](CO)[C@H](O)[C@H](O)[C@H]6O[C@@H]6O[C@H](C)[C@H](O)[C@H](O)[C@H]6O)[C@H](O)[C@H]5O[C@@H]5O[C@H](C)[C@@H](O)[C@H](O)[C@H]5O)[C@H]4O)[C@H]4C[C@@H](OS(=O)(=O)O)CC[C@]4(C)C3=CC[C@@]21C | 5.15 | inactive | – |
| C[C@H]1O[C@@H](O[C@H]2[C@H](O[C@@H]3CO[C@@H](O[C@@H]4[C@@H](O)[C@H](O[C@H]5C[C@@H]6C(=CC[C@@]7(C)[C@H]6CC[C@@H]7[C@@](C)(O)C(=O)/C=C/C(C)(C)O)[C@@]6(C)CC[C@H](OS(=O)(=O)O)C[C@H]56)O[C@H](C)[C@H]4O)[C@H](O[C@@H]4O[C@H](C)[C@@H](O)[C@H](O)[C@H]4O)[C@H]3O)O[C@H](C)[C@@H](O)[C@@H]2O)[C@H](O)[C@@H](O)[C@H]1O | 5.00 to 5.90 | inactive | – |
| CC(C)CCC(=O)[C@](C)(O)[C@H]1CC[C@H]2[C@@H]3C[C@H](O[C@@H]4O[C@H](C)[C@@H](O)[C@H](O[C@@H]5OC[C@@H](O[C@@H]6O[C@H](C)[C@@H](O)[C@H](O)[C@H]6O[C@@H]6O[C@H](C)[C@H](O)[C@H](O)[C@H]6O)[C@H](O)[C@H]5O[C@@H]5O[C@H](C)[C@@H](O)[C@H](O)[C@H]5O)[C@H]4O)[C@H]4C[C@@H](OS(=O)(=O)O)CC[C@]4(C)C3=CC[C@@]21C | – | inactive | 55 |
| CC(C)CC[C@H](O)[C@](C)(O)[C@H]1CC[C@H]2[C@@H]3C[C@H](O[C@@H]4O[C@H](C)[C@@H](O)[C@H](O[C@@H]5OC[C@@H](O[C@@H]6O[C@H](C)[C@@H](O)[C@H](O)[C@H]6O[C@@H]6O[C@H](C)[C@H](O)[C@H](O)[C@H]6O)[C@H](O)[C@H]5O[C@@H]5O[C@H](C)[C@@H](O)[C@H](O)[C@H]5O)[C@H]4O)[C@H]4C[C@@H](OS(=O)(=O)O)CC[C@]4(C)C3=CC[C@]12C | 5.00 to 5.90 | inactive | 28 |
| CC(=O)[C@H]1CC[C@H]2[C@@H]3C[C@H](O[C@@H]4O[C@H](C)[C@@H](O)[C@H](O[C@@H]5OC[C@@H](O[C@@H]6O[C@H](CO)[C@H](O)[C@H](O)[C@H]6O[C@@H]6O[C@H](C)[C@H](O)[C@H](O)[C@H]6O)[C@H](O)[C@H]5O[C@@H]5O[C@H](C)[C@@H](O)[C@H](O)[C@H]5O)[C@H]4O)[C@H]4C[C@@H](OS(=O)(=O)O)CC[C@]4(C)C3=CC[C@]12C | 5.00 to 5.90 | inactive | – |
| CC(C)[C@H](C)[C@@H]1O[C@H]1[C@](C)(O)[C@H]1[C@@H](O)C[C@H]2[C@@H]3C[C@H](O[C@@H]4O[C@H](C)[C@@H](O)[C@H](O[C@@H]5O[C@H](C)[C@@H](O[C@@H]6O[C@H](CO)[C@@H](O)[C@H](O)[C@H]6O[C@@H]6O[C@H](C)[C@H](O)[C@H](O)[C@H]6O)[C@H](O)[C@H]5O[C@@H]5O[C@H](C)[C@@H](O)[C@H](O)[C@H]5O)[C@H]4O)[C@H]4C[C@@H](OS(=O)(=O)O)CC[C@]4(C)C3=CC[C@]12C | 5.19 | inactive | – |
| CC(C)=CC[C@H](O)[C@](C)(O)[C@H]1CC[C@H]2[C@@H]3C[C@H](O[C@@H]4O[C@H](C)[C@@H](O)[C@H](O[C@@H]5OC[C@@H](O[C@@H]6O[C@H](C)[C@@H](O)[C@H](O)[C@H]6O[C@@H]6O[C@H](C)[C@H](O)[C@H](O)[C@H]6O)[C@H](O)[C@H]5O[C@@H]5O[C@H](C)[C@@H](O)[C@H](O)[C@H]5O)[C@H]4O)[C@H]4C[C@@H](OS(=O)(=O)O)CC[C@]4(C)C3=CC[C@]12C | – | inactive | – |
| CC(C)C(C)[C@H](O)[C@@H]1O[C@H]2C[C@H]3[C@@H]4C[C@H](O[C@@H]5O[C@H](C)[C@@H](O)[C@H](O[C@@H]6O[C@H](C)[C@@H](O[C@@H]7O[C@H](CO)[C@@H](O)[C@H](O)[C@H]7O[C@@H]7O[C@H](C)[C@H](O)[C@H](O)[C@H]7O)[C@H](O)[C@H]6O[C@@H]6O[C@H](C)[C@@H](O)[C@H](O)[C@H]6O)[C@H]5O)[C@H]5C[C@@H](OS(=O)(=O)O)CC[C@]5(C)C4=CC[C@]3(C)[C@H]2[C@@]1(C)O (stereo partly specified) | 5.00 to 5.90 | inactive | – |
| CC(=O)[C@H]1CC[C@H]2[C@@H]3C[C@H](O[C@@H]4O[C@H](C)[C@@H](O)[C@H](O[C@@H]5OC[C@@H](O[C@@H]6O[C@H](C)[C@@H](O)[C@H](O)[C@H]6O[C@@H]6O[C@H](C)[C@H](O)[C@H](O)[C@H]6O)[C@H](O)[C@H]5O[C@@H]5O[C@H](C)[C@@H](O)[C@H](O)[C@H]5O)[C@H]4O)[C@H]4C[C@@H](OS(=O)(=O)O)CC[C@]4(C)C3=CC[C@]12C | 5.00 to 5.90 | inactive | – |
| CC(C)CC(=O)C[C@](C)(O)[C@H]1CC[C@H]2[C@@H]3C[C@H](O[C@@H]4O[C@H](C)[C@@H](O)[C@H](O[C@@H]5OC[C@@H](O[C@@H]6O[C@H](CO)[C@@H](O)[C@H](O)[C@H]6O[C@@H]6O[C@H](C)[C@H](O)[C@H](O)[C@H]6O)[C@H](O)[C@H]5O[C@@H]5O[C@H](C)[C@@H](O)[C@H](O)[C@H]5O)[C@H]4O)[C@H]4C[C@@H](OS(=O)(=O)O)CC[C@]4(C)C3=CC[C@@]21C | – | inactive | – |
| CCC(C)[C@H](O)[C@@H]1O[C@H]2C[C@H]3[C@@H]4C[C@H](O[C@@H]5O[C@H](C)[C@@H](O)[C@H](O[C@@H]6O[C@H](C)[C@@H](O[C@@H]7O[C@H](CO)[C@@H](O)[C@H](O)[C@H]7O[C@@H]7O[C@H](C)[C@H](O)[C@H](O)[C@H]7O)[C@H](O)[C@H]6O[C@@H]6O[C@H](C)[C@@H](O)[C@H](O)[C@H]6O)[C@H]5O)[C@H]5C[C@@H](OS(=O)(=O)O)CC[C@]5(C)C4=CC[C@]3(C)[C@H]2[C@@]1(C)O (stereo partly specified) | – | inactive | 40 |
